Published values from different studies.
Organism: Staphylococcus aureus
Effect on: microbial growth

`COC(=O)Nc1ccc(-c2nc(N3CCOCC3)c3cnn(C4CCN(Cc5cccnc5)CC4)c3n2)cc1` gave an MIC of greater than 30 µM (NCTC8325).
For `CC(C)Oc1c(NC(=O)c2ccc(NC(=O)[C@H](CC(N)=O)NC(=O)c3ccc(NC(=O)c4ccc(C#N)cc4)cc3)cc2)ccc(C(=O)Nc2cccc(C(=O)O)c2)c1O`, the MIC was 2 µg/mL (ATCC29213).
For `O=C1NC(=S)S/C1=C\c1ccc(-c2ccc(N(c3ccccc3)c3ccccc3)cc2)c2ccccc12`, the MIC was 500 µg/mL (broth dilution; ATCC25923).
`CCCCCC(=O)Oc1c(C)c(O)c(C(=O)/C=C/c2ccccc2)c(OC)c1C` has an MIC of greater than 5000 µg/mL (broth dilution; ATCC25923).
With `CC(C)Oc1c(NC(=O)c2ccc(NC(=O)[C@H](CC(N)=O)NC(=O)c3ccc(NC(=O)c4ccc(C#N)c(F)c4)cc3)cc2)ccc(C(=O)Nc2ccc(C(=O)O)cc2)c1O` the MIC was 2 µg/mL (ATCC29213).
For `C/C=C(\C)c1cc(OC(=O)c2c(O)c(C)c(O)c(Cl)c2/C(C)=C/C)c(C)c(O)c1C(=O)O`, the MIC was 64 µg/mL (broth dilution; CCARM3090).
`CO[C@H]1[C@H](O[C@H]([C@H]2O[C@@H](n3ccc(=O)[nH]c3=O)[C@H](O)[C@@H]2O)[C@H](NCCCNC(=O)[C@H](CC(C)C)NC(=O)[C@@H](NC(=O)N[C@H](C(=O)O)C(C)C)[C@@H]2CCNC(=N)N2)C(=O)O)O[C@H](CN)[C@H]1O` gave an MIC of greater than 80 µg/mL (NEWMAN).
`O=C(Nc1ccc2c(c1)OC(F)(F)O2)Nc1ccc(Cl)c(C(F)(F)F)c1` has an MIC of 0.3 µM (NCTC8325).
With `C[C@@H](O)[C@H]1C(=O)N2C(C(=O)O)=C(SCCN=CN)C[C@H]12` the MIC was 32 µg/mL (MRSA).
With `CNc1cccc2cc(C(=O)NCCc3cccc(C(=O)O)c3)c(=O)[nH]c12` the MIC was greater than 64 µg/mL (ATCC29213).
The MIC of `Cc1cccc(-c2[nH]c(C(C)(C)C)nc2-c2ccc3nccnc3c2)n1` is reported as greater than 30 µM (NCTC8325).
With `CC(=O)NC[C@H]1CN(c2ccc(N3CCOCC3)c(F)c2)C(=O)O1` the MIC was 32 µM (broth dilution; MRSA NRS119; drug-resistant strain).
With `C[n+]1c(/C=C/c2c[nH]c3ccccc23)cc(/C=C2\Sc3ccccc3N2CCCN2CCCC2)c2ccccc21.[I-]` the MIC was 4 µg/mL (broth dilution; ATCCBAA44).
The MIC of `CSc1ccc(-c2nc3ccccc3[nH]2)cc1` is reported as 16 µg/mL (broth dilution; ATCC29213 MSSA).
`C/C=C(\C)c1cc(O)c(C)c(OC(=O)c2c(C)cc(O)c(Cl)c2O)c1` has an MIC of 8 µg/mL (broth dilution; 745524).
`Nc1c(C(=O)Nc2ccc(C3=NCCN3)cc2)cccc1C(=O)Nc1ccc(C2=NCCN2)cc1` has an MIC of greater than 64 µg/mL.
`Cc1ccc2nc(-c3ccc(F)cc3)[nH]c2c1` gave an MIC of 64 µg/mL (broth dilution; ATCC29213 MSSA).
The MIC of `Cc1ccc(C)n1-c1ccc(C(=O)NNC=O)cc1` is reported as 16 µg/mL (broth dilution; ATCC11632; 18 h).
With `COc1cccc(OC)c1C(=O)N[C@@H]1C(=O)N2[C@@H]1SC(C)(C)[C@@H]2C(=O)O` the MIC was 6.25 µM (147; clinical isolate).
For `CC(C)Oc1c(NC(=O)c2ccc(NC(=O)[C@H](CC(N)=O)NC(=O)c3ccc(NC(=O)c4ccc5c(c4)COC5=O)cc3)cc2)ccc(C(=O)Nc2ccc(C(=O)O)cc2)c1O`, the MIC was 1 µg/mL (ATCC29213).
`Cc1ccc2nc(-c3ccc([N+](=O)[O-])cc3)n(Cc3ccc(Cl)cc3)c2c1` gave an MIC of 8 µg/mL (broth dilution; ATCC29213 MSSA).
For `CN(C)[C@@H]1C(O)=C(C(N)=O)C(=O)[C@@]2(O)C(O)=C3C(=O)c4c(O)cccc4[C@@](C)(O)[C@H]3C[C@@H]12`, the MIC was no more than 0.1 µM (147; clinical isolate).
With `CC1(C(=O)O)CCC(C(=O)Nc2ccc(Nc3ccccc3)cc2)C1(C)C` (stereo not shown) the MIC was greater than 128 µg/mL.
For `O=C(O)c1cn(C2CC2)c2cc(N3CCNCC3)c(F)cc2c1=O`, the MIC was 0.24 µg/mL (broth dilution; ATCC6538).
For `C[n+]1ccc(/C=C2\Sc3ccccc3N2CCCN2CCCCC2)c2ccccc21.[I-]`, the MIC was 4 µg/mL (broth dilution; ATCCBAA44).
With `c1cncc(-c2nc3ccccc3[nH]2)c1` the MIC was 128 µg/mL (broth dilution; ATCC29213 MSSA).
`CCCCCCC#Cc1cncc(-c2nnc(SCc3ccc([N+](=O)[O-])cc3)n2C)c1` has an MIC of no less than 20 µg/mL (MRSA; drug-resistant strain).
The MIC of `C=CCn1c(-c2ccc(OC)c(OC)c2)nc2ccccc21` is reported as 128 µg/mL (broth dilution; ATCC29213 MSSA).
For `Fc1ccc(NCc2ccc(Oc3ccccn3)cc2)cc1`, the MIC was 1.8 µg/mL.
`O=C(O)c1ccc(Nc2ncc3c(n2)-c2ccc(Cl)cc2C(c2c(F)cccc2F)=NC3)cc1` has an MIC of greater than 30 µM (NCTC8325).
With `CC(C)/N=C(\N)c1ccc(NC(=O)c2ccc(C(=O)Nc3ccc(/C(N)=N/C(C)C)cc3)cc2)cc1` the MIC was 4 µg/mL.
The MIC of `CC1=NN(CNc2ccc(Cl)cc2)C(=O)C1=NNn1c(-c2ccccc2)nc2ccccc2c1=O` is reported as 51.5 µM (broth dilution; 24 h).
For `O=C(Nc1ccccc1F)c1ccccc1O`, the MIC was 32 µg/mL (broth dilution; ATCC29213).
`CC(C)CC(=O)Nc1n[nH]c2c1CN(C(=O)C1CCN(C)CC1)C2(C)C` has an MIC of greater than 30 µM (NCTC8325).
The MIC of `O=C(O)CN1C(=O)/C(=C/c2ccc(-c3ccc(N(c4ccccc4)c4ccccc4)cc3)c3ccccc23)NC1=S` is reported as greater than 1000 µg/mL (broth dilution; ATCC43300).
With `C/C=C(\C)c1cc(O)c(C)c(OC(=O)c2c(C)c(Cl)c(O)c(Cl)c2O)c1` the MIC was 4 µg/mL (broth dilution; ATCC29213).
For `NC[C@@H]1O[C@H](O[C@H]2[C@@H](O)[C@H](O[C@@H]3[C@@H](O)[C@H](N)C[C@H](N)[C@H]3O[C@H]3O[C@H](CN)[C@@H](O)[C@H](O)[C@H]3N)O[C@@H]2CO)[C@H](N)[C@@H](O)[C@@H]1O`, the MIC was 5 to 10 µg/mL (NEWMAN).
`C[C@@H]1[C@H](O)[C@@H](C)/C=C/C=C/C=C/C=C/C=C/C=C/C=C/[C@H](O[C@@H]2O[C@H](C)[C@@H](O)[C@H](N)[C@@H]2O)C[C@@H]2O[C@](O)(C[C@@H](O)C[C@@H](O)[C@H](O)CC[C@@H](O)C[C@@H](O)CC(=O)O[C@H]1C)C[C@H](O)[C@H]2C(=O)O` gave an MIC of greater than 128 µg/mL (broth dilution; MB2865).
`CC(C)Oc1c(NC(=O)c2ccc(NC(=O)[C@H](CC(N)=O)NC(=O)c3cccc(NC(=O)c4ccc(C#N)cc4)c3)cc2)ccc(C(=O)Nc2ccc(C(=O)O)cc2)c1O` has an MIC of greater than 64 µg/mL (ATCC29213).
`O=C1NN=C(N=Cc2ccc(O)c(O)c2)C1=NNn1c(-c2ccccc2)nc2ccccc2c1=O` gave an MIC of 107 µM (broth dilution; 24 h).
The MIC of `O=C(CCCCCC[P+](c1ccccc1)(c1ccccc1)c1ccccc1)Nc1ccc(O)c(O)c1.[Br-]` is reported as greater than 32 µg/mL (broth dilution; ATCC43300 MRSA; 18 h).
The MIC of `CSc1ccc(-c2nc3ccc(C)cc3n2Cc2ccccc2)cc1` is reported as 128 µg/mL (broth dilution; ATCC29213 MSSA).
`Cc1ccc(NC(=O)Nc2ccc3c(c2)OC(F)(F)O3)cc1` has an MIC of greater than 100 µM (NCTC8325).
The MIC of `CC(C)Oc1c(NC(=O)c2ccc(NC(=O)[C@H](CC(N)=O)NC(=O)c3ccc(NC(=O)c4ccccc4[N+](=O)[O-])cc3)cc2)ccc(C(=O)Nc2ccc(C(=O)O)cc2)c1O` is reported as greater than 64 µg/mL (ATCC29213).
For `C[C@@H](O)[C@H]1C(=O)N2C(C(=O)O)=C(S[C@@H]3CN[C@H](C(=O)N(C)C)C3)[C@H](C)[C@H]12`, the MIC was 32 µg/mL (broth dilution; ATCC29213).
With `O=C1NC(=S)S/C1=C\c1c2ccccc2c(-c2ccc(N(c3ccccc3)c3ccccc3)cc2)c2ccccc12` the MIC was greater than 1000 µg/mL (broth dilution; ATCC25923).
For `CC(C)Oc1c(NC(=O)c2ccc(NC(=O)[C@H](CC(N)=O)NC(=O)c3ccc(NC(=O)C(C)Oc4ccc(C#N)cc4)cc3)cc2)ccc(C(=O)Nc2ccc(C(=O)O)cc2)c1O` (stereo partly shown), the MIC was greater than 64 µg/mL (ATCC29213).
With `Cc1ccc(C)n1-c1ccc(-c2nnc(-c3ccccc3Cl)[nH]2)cc1` the MIC was 2 µg/mL (broth dilution; ATCC11632; 18 h).
The MIC of `CC1(C)S[C@@H]2[C@H](NC(=O)[C@H](N)c3ccccc3)C(=O)N2[C@H]1C(=O)O` is reported as 4 µg/mL (broth dilution; 745524).
`CSc1nc(O)n2nccc2n1` has an MIC of greater than 128 µg/mL.
`Cc1ccc2nc(-c3ccc([N+](=O)[O-])cc3)n(Cc3ccccc3Cl)c2c1` gave an MIC of 32 µg/mL (broth dilution; ATCC29213 MSSA).
With `c1ccc2c(-c3cnn4cc(-c5ccc(N6CCNCC6)cc5)cnc34)ccnc2c1` the MIC was greater than 30 µM (NCTC8325).
For `CC(C)Oc1c(NC(=O)c2ccc(NC(=O)[C@H](CC(N)=O)NC(=O)c3ccc(CCNC(=O)c4ccc(C#N)cc4)cc3)cc2)ccc(C(=O)Nc2ccc(C(=O)O)cc2)c1O`, the MIC was greater than 64 µg/mL (ATCC29213).
`C/C=C(\C)c1cc(OC(=O)c2c(C)c(Cl)c(O)c(Cl)c2O)c(C)c(O)c1C(=O)O` gave an MIC of 64 µg/mL (broth dilution; 16162).
`COc1cccc(-c2nc3ccccc3n2Cc2ccccc2)c1` gave an MIC of 256 µg/mL (broth dilution; ATCC29213 MSSA).
The MIC of `COc1c(C)c(OC(C)=O)c(C)c(O)c1C(=O)/C=C/c1ccccc1` is reported as 2500 µg/mL (broth dilution; ATCC25923).
For `CS(=O)(=O)CCNCc1ccc(-c2ccc3ncnc(Nc4ccc(OCc5cccc(F)c5)c(Cl)c4)c3c2)o1`, the MIC was greater than 30 µM (NCTC8325).
`O=C(O)CN1C(=O)/C(=C/c2ccc(-c3ccc(N(c4ccccc4)c4ccccc4)cc3)c3ccccc23)SC1=S` has an MIC of 1000 µg/mL (broth dilution; ATCC25923).
